In general, EC50 refers to the concentration needed to bring the measured effect to its halfway point. A high value points to lower potency in that assay. What is called CC50 is the concentration giving 50% cytotoxicity. Low readings indicate harm at low concentration, high ones better tolerance by the cells.

Assay [1] deals with HFF. In words: Ratio of Effective concentration to inhibit cowpox virus plaque formation to that of half maximal cytotoxic concentration in human foreskin fibroblast (HFF) cells. Format: functional.
Assay [2] concerns HFF. In words: Effective concentration required to inhibit vaccinia virus plaque formation in human foreskin fibroblast (HFF) cells. Format: functional, cell-based.
The test system of assay [3] is HFF. Put plainly: Effective concentration required to inhibit cowpox virus plaque formation in human foreskin fibroblast (HFF) cells. Format: functional, cell-based.
Assay [4] has as its system HFF. In words: Half-maximal cytotoxic concentration in human foreskin fibroblast (HFF) cells. In kind it is functional. The procedure, abridged: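 Primary HFF cells seeded at 2.5 × 10^4/well in 96-well plates 24 h ahead. Exposed 7 d at 37 °C to drug in MEM/2% FBS, 1:5 serial dilutions, final 100 to 0.032 µg/mL.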
Assay [5] has as its system HFF. Put plainly: Ratio of Effective concentration to inhibit vaccinia virus plaque formation to that of half maximal cytotoxic concentration in human foreskin fibroblast (HFF) cells. Format: functional.

In the case of `NC(=S)/N=N/c1c(O)[nH]c2ccccc12`, the SI in the assay with HFF [1] was over 7.6; with HFF [5] it was over 32. For the same compound, the half-maximal effective concentration (EC50) came out at 14 µM in the assay with HFF [2] and 60 µM in the assay on HFF [3]. In the assay with HFF [4], this compound had a CC50 of over 454 µM.
For `Nc1ccn(C[C@@H](CO)OCP(=O)(O)O)c(=O)n1.O.O` [CIDOFOVIR] the same measures were over 8.3, over 12, 27 µM, 38 µM and over 317 µM.
For `CN1C(=O)/C(=N\NC(N)=S)c2ccccc21` [METHISAZONE], the SI in the assay on HFF [1] is recorded as over 31; in the assay with HFF [5], over 129. The concentration giving a half-maximal response (EC50) amounted to 3.3 µM in the assay on HFF [2] and 14 µM in the assay with HFF [3]. For the same compound, the CC50 with HFF [4] was over 427 µM.

The values are drawn from ChEMBL document CHEMBL1143612, “Combinatorial optimization of isatin-beta-thiosemicarbazones as anti-poxvirus agents” (J Med Chem, 2005).
